{"data": "Results pooled from the literature", "note": "Lines come from different studies, so protocols differ."}
{"SMILES": "COc1cc2ncnc(N(C)c3ccc4c(c3)/C(=C/c3cccc(Cl)c3)C(=O)N4C)c2cc1OC", "tested on": "BEAS-2B", "observed": "cell growth or viability", "method": "MTT", "quantity": "IC50", "value": "10.1 µM"}
{"SMILES": "Cc1c(C(=O)O)ccc2c3n(nc12)[C@@H]1[C@H](C3)N(CC2CC2)[C@@]2(C(=O)Nc3cc(Cl)ccc32)[C@H]1c1cccc(Cl)c1F", "tested on": "human Fibroblast", "observed": "cell growth or viability", "method": "ATP luminescence", "time": "72 h", "quantity": "GI50", "value": "5 nM"}
{"SMILES": "CN(C)[C@@H]1C(O)=C(C(N)=O)C(=O)[C@@]2(O)C(O)=C3C(=O)c4c(O)cccc4[C@@](C)(O)[C@H]3C[C@@H]12", "tested on": "Escherichia coli", "observed": "microbial growth", "method": "disc diffusion", "tested at": "100 µg/mL", "time": "24 h", "quantity": "inhibition zone", "value": "0 mm"}
{"SMILES": "CC(O)CSc1nnc(-c2ccccc2)n1-c1ccccc1 (stereo not shown)", "tested on": "Staphylococcus aureus", "observed": "microbial growth", "method": "disc diffusion", "tested at": "25 µg/disc", "quantity": "inhibition zone", "value": "10 mm"}
{"SMILES": "C=CC(=O)NC1CCN(c2ncc3ncnc(Nc4ccc(Oc5ccc6c(c5)ncn6C)c(C)c4)c3n2)CC1", "tested on": "IM95", "observed": "cell growth or viability", "quantity": "EC50", "value": "54.1 nM"}
{"SMILES": "CC1(C)CCC(CN2CCN(c3ccc(C(=O)NS(=O)(=O)c4ccc(NCC5CCOCC5)c([N+](=O)[O-])c4)c(Oc4cnc5[nH]ccc5c4)c3)CC2)=C(c2ccc(Cl)cc2)C1", "tested on": "KMS-12-PE", "observed": "cell growth or viability", "method": "ATP luminescence", "time": "48 h", "quantity": "IC50", "value": "0.013 µM"}
{"SMILES": "COc1cc(C=Nc2ccc(C)cc2Cl)ccc1O", "tested on": "Escherichia coli", "observed": "microbial growth", "method": "disc diffusion", "tested at": "2000 µg/mL", "time": "24 h", "quantity": "inhibition zone", "value": "14.8 mm"}
{"SMILES": "CC(O)CSc1nnc(-c2cc3ccccc3o2)n1-c1ccccc1 (stereo not shown)", "tested on": "Escherichia coli", "observed": "microbial growth", "method": "disc diffusion", "tested at": "25 µg/disc", "quantity": "inhibition zone", "value": "10.3 mm"}
{"SMILES": "Cc1nc(Nc2ccc3c(c2)/C(=C/c2ccccc2C)C(=O)N3C)c2ccccc2n1", "tested on": "BEAS-2B", "observed": "cell growth or viability", "method": "MTT", "quantity": "IC50", "value": "15.5 µM"}
{"SMILES": "CC(C)c1ccccc1[C@@H]1CCCN1C1CC2(CCN(c3ccc(C(=O)NS(=O)(=O)c4ccc(NC[C@H]5CC[C@](C)(O)CC5)c([N+](=O)[O-])c4)c(Oc4cnc5[nH]ccc5c4)c3)CC2)C1", "tested on": "MV4-11", "observed": "cell growth or viability", "method": "ATP luminescence", "time": "48 h", "quantity": "IC50", "value": "0.0012 µM"}
